ChEMBL document CHEMBL1126849, “Synthesis of A-ring fluorinated derivatives of (17 alpha,20E/Z)-[125I]iodovinylestradiols: effect on receptor binding and receptor-mediated target tissue uptake” (J Med Chem, 1993)

Assays:
[1] = test system: Rattus norvegicus; assay: Biodistribution in fat of immature female rat after 12 hour administration of 3 micro Ci (111 kBq) in the absence of 60 microg estradiol; type: ADME, organism-based, Adipose tissue; details: in vivo
How it was run: (§1)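 Immature female Long Evans rats (21–24 days, 45–70 g), unanesthetized in retention cages, given 3 µCi (111 kBq) 125I-labeled steroid i.v. via lateral tail vein. Vehicle was ethanol diluted in saline containing 1% Tween-80, giving 9% ethanol final. The blocking group received 60 µg unlabeled estradiol co-injected. Rats were killed under ether by axillary bleeding, and tissues were KCl-washed and gamma-counted. Data are %ID/g, mean ± SE, n=3–5.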

[2] = test system: Rattus norvegicus; assay: Biodistribution in blood of immature female rat after 5 hour administration of 3 micro Ci (111 kBq) in the absence of 60 microg estradiol; type: ADME, organism-based; details: in vivo; how it was run: as §1
[3] = test system: Rattus norvegicus; assay: Biodistribution in uterus of immature female rat after 5 hour administration of 3 micro Ci (111 kBq) in the absence of 60 microg estradiol; type: ADME, organism-based; details: in vivo
How it was run: (§2)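 Immature female Long Evans rats (21–24 days, 45–70 g), 3–5 per group, unanesthetized in retention cages, given 3 μCi (111 kBq) 125I-labeled steroid by lateral tail vein. Vehicle: ethanol diluted with saline containing 1% Tween-80, final ethanol 9%. +E2 group co-injected 60 μg unlabeled estradiol (1 h only). Killed under ether; tissues KCl-washed, weighed, gamma-counted. Output: %ID/g (mean, SE) and uterus to blood or nontarget (muscle, spleen, lungs) ratios.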

[4] = test system: Rattus norvegicus; assay: Biodistribution in lungs of immature female rat after 1 hr administration of 3 micro Ci (111 kBq) in the presence of (+E2); type: ADME, organism-based, Lung; details: in vivo; how it was run: as §1
[5] = test system: Rattus norvegicus; assay: Biodistribution in kidney of immature female rat after 5 hour administration of 3 micro Ci (111 kBq) in the absence of 60 microg estradiol; type: ADME, organism-based; details: in vivo; how it was run: as §1
[6] = test system: Rattus norvegicus; assay: Biodistribution in spleen of immature female rat after 1 hr administration of 3 micro Ci (111 kBq) in the presence of (+E2); type: ADME, organism-based; details: in vivo
How it was run: (§3)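 Immature female Long Evans rats (21–24 days, 45–70 g), three to five per group, given 125I-labeled steroid (3 μCi, 111 kBq) by lateral tail vein without anesthesia. Vehicle: ethanol diluted in saline with 1% Tween-80, final ethanol 9%, 0.22 μm filtered. +E2 groups received 60 μg unlabeled estradiol co-injected. Killed under ether at set times; tissues KCl-washed, blotted, weighed, gamma counted; %ID/g, mean with SE.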

[7] = target: Estrogen receptor (Mus musculus) (UniProt O08537+P19785); assay: Relative binding affinity (RBA) against murine cytoplasmic estrogen receptor incubated at 0-4 degree Celsius for 18 hours; type: protein assay
Chain of Estrogen receptor (Mus musculus) (O08537 whole entry, looked up): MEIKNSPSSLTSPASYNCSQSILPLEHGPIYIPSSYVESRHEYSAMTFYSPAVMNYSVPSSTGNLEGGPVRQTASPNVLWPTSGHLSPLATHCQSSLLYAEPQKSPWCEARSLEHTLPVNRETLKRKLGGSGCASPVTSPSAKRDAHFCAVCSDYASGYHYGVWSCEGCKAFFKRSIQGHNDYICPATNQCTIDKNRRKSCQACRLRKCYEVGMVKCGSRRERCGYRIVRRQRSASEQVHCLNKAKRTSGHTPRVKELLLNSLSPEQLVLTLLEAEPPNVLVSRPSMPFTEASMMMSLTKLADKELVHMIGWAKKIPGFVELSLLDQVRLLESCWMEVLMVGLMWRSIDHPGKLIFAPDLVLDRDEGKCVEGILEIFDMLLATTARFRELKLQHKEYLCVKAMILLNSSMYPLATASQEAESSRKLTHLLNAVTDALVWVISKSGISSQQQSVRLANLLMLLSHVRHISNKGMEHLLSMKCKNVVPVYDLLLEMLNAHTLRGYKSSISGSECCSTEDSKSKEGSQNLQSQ
Chain of Estrogen receptor (Mus musculus) (P19785 whole entry, looked up): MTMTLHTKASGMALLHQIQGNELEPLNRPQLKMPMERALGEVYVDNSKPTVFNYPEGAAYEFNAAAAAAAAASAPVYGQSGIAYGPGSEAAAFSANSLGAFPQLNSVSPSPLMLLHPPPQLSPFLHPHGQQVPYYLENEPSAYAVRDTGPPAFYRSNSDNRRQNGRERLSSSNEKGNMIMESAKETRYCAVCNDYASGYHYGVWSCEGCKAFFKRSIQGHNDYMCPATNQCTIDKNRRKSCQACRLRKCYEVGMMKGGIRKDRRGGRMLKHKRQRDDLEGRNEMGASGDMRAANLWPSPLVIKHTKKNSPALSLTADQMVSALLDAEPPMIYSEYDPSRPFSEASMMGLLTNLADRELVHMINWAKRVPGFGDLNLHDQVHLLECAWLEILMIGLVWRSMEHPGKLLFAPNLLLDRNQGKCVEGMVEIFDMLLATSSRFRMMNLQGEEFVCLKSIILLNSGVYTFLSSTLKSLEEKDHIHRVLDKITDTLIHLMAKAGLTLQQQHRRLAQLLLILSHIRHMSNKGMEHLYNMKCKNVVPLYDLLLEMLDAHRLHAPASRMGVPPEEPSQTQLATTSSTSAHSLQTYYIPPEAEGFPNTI
How it was run: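 Competitive binding on murine uterine cytoplasmic extract with 20 nM [3H]estradiol and competitor steroids at 2 nM–20 μM, incubated 18 h at 0–4 °C. RBA = 100 × ratio of […] concentration giving 50% competition for specific binding. Mean of three experiments with SD.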

[8] = test system: Rattus norvegicus; assay: Biodistribution in uterus / blood of immature female rat after 1 hr administration of 3 micro Ci (111 kBq) in the presence of (+E2); type: ADME, organism-based; details: in vivo
How it was run: (§4)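 Same in vivo procedure: immature female Long Evans rats (21–24 days), three to five per group, 3 μCi (111 kBq) tracer i.v. via tail vein in 9% ethanol/saline/1% Tween-80, ± 60 μg estradiol co-injected at 1 h. Uterus %ID/g (gamma counting) divided by blood, or by nontarget organ (muscle, spleen, lungs), %ID/g to give ratios.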

[9] = test system: Rattus norvegicus; assay: Biodistribution in uterus / blood of immature female rat after 5 hour administration of 3 micro Ci (111 kBq) in the absence of 60 microg estradiol; type: ADME, organism-based; details: in vivo; how it was run: as §4
[10] = test system: Rattus norvegicus; assay: Biodistribution in uterus of immature female rat after 1 hr administration of 3 micro Ci (111 kBq) in the presence of (+E2); type: ADME, organism-based; details: in vivo; how it was run: as §2
[11] = test system: Rattus norvegicus; assay: Biodistribution in uterus / blood of immature female rat after 3 hour administration of 3 micro Ci (111 kBq) in the absence of 60 microg estradiol; type: ADME, organism-based; details: in vivo; how it was run: as §4
[12] = test system: Rattus norvegicus; assay: Biodistribution in lungs of immature female rat after 5 hour administration of 3 micro Ci (111 kBq) in the absence of 60 microg estradiol; type: ADME, organism-based, Lung; details: in vivo; how it was run: as §3
[13] = test system: Rattus norvegicus; assay: Biodistribution in uterus / blood of immature female rat after 12 hour administration of 3 micro Ci (111 kBq) in the absence of 60 microg estradiol; type: ADME, organism-based; details: in vivo; how it was run: as §4
[14] = test system: Rattus norvegicus; assay: Biodistribution in fat of immature female rat after 3 hour administration of 3 micro Ci (111 kBq) in the absence of 60 microg estradiol; type: ADME, organism-based, Adipose tissue; details: in vivo; how it was run: as §1
[15] = test system: Rattus norvegicus; assay: Biodistribution in muscle of immature female rat after 1 hr administration of 3 micro Ci (111 kBq) in the absence of 60 microg estradiol; type: ADME, organism-based, Muscle tissue; details: in vivo; how it was run: as §3
[16] = test system: Rattus norvegicus; assay: Biodistribution in uterus of immature female rat after 12 hour administration of 3 micro Ci (111 kBq) in the absence of 60 microg estradiol; type: ADME, organism-based; details: in vivo; how it was run: as §2
[17] = test system: Rattus norvegicus; assay: Biodistribution in uterus / spleen, muscle, lungs of immature female rat after 12 hour administration of 3 micro Ci (111 kBq) in the absence of 60 microg estradiol; type: ADME, organism-based; details: in vivo; how it was run: as §2
[18] = test system: Rattus norvegicus; assay: Biodistribution in liver of immature female rat after 12 hour administration of 3 micro Ci (111 kBq) in the absence of 60 microg estradiol; type: ADME, organism-based; details: in vivo; how it was run: as §1
[19] = test system: Rattus norvegicus; assay: Biodistribution in fat of immature female rat after 1 hr administration of 3 micro Ci (111 kBq) in the absence of 60 microg estradiol; type: ADME, organism-based, Adipose tissue; details: in vivo; how it was run: as §1
[20] = test system: Rattus norvegicus; assay: Biodistribution in uterus of immature female rat after 1 hr administration of 3 micro Ci (111 kBq) in the absence of 60 microg estradiol; type: ADME, organism-based; details: in vivo; how it was run: as §2
[21] = test system: Rattus norvegicus; assay: Biodistribution in uterus / blood of immature female rat after 1 hr administration of 3 micro Ci (111 kBq) in the absence of 60 microg estradiol; type: ADME, organism-based; details: in vivo; how it was run: as §4
[22] = test system: Rattus norvegicus; assay: Biodistribution in spleen of immature female rat after 1 hr administration of 3 micro Ci (111 kBq) in the absence of 60 microg estradiol; type: ADME, organism-based; details: in vivo; how it was run: as §3
[23] = test system: Rattus norvegicus; assay: Biodistribution in spleen of immature female rat after 5 hour administration of 3 micro Ci (111 kBq) in the absence of 60 microg estradiol; type: ADME, organism-based; details: in vivo; how it was run: as §3
[24] = test system: Rattus norvegicus; assay: Biodistribution in kidney of immature female rat after 3 hour administration of 3 micro Ci (111 kBq) in the absence of 60 microg estradiol; type: ADME, organism-based; details: in vivo; how it was run: as §1
[25] = test system: Rattus norvegicus; assay: Biodistribution in liver of immature female rat after 3 hour administration of 3 micro Ci (111 kBq) in the absence of 60 microg estradiol; type: ADME, organism-based; details: in vivo; how it was run: as §1
[26] = test system: Rattus norvegicus; assay: Biodistribution in uterus of immature female rat after 3 hour administration of 3 micro Ci (111 kBq) in the absence of 60 microg estradiol; type: ADME, organism-based; details: in vivo; how it was run: as §2
[27] = test system: Rattus norvegicus; assay: Biodistribution in thyroid of immature female rat after 5 hour administration of 3 micro Ci (111 kBq) in the absence of 60 microg estradiol; type: ADME, organism-based, Thyroid gland; details: in vivo; how it was run: as §3
[28] = test system: Rattus norvegicus; assay: Biodistribution in blood of immature female rat after 3 hour administration of 3 micro Ci (111 kBq) in the absence of 60 microg estradiol; type: ADME, organism-based; details: in vivo; how it was run: as §1
[29] = test system: Rattus norvegicus; assay: Biodistribution in uterus / spleen, muscle, lungs of immature female rat after 1 hr administration of 3 micro Ci (111 kBq) in the absence of 60 microg estradiol; type: ADME, organism-based; details: in vivo; how it was run: as §4
[30] = test system: Rattus norvegicus; assay: Biodistribution in blood of immature female rat after 1 hr administration of 3 micro Ci (111 kBq) in the presence of (+E2); type: ADME, organism-based; details: in vivo; how it was run: as §1

| SMILES | ID/g [1] | ID/g [2] | ID/g [3] | ID/g [4] | ID/g [5] | ID/g [6] | RBA [7] | uterus/blood %ID/g ratio [8] | uterus to blood ratio [9] | ID/g [10] | uterus to blood %ID/g ratio (unitless) [11] | ID/g [12] | ID/g [14] | ID/g [15] | ID/g [16] | ID/g [18] | ID/g [19] | ID/g [20] | uterus-to-blood ratio of %ID/g [21] | ID/g [22] | also measured |
| --- | --- | --- | --- | --- | --- | --- | --- | --- | --- | --- | --- | --- | --- | --- | --- | --- | --- | --- | --- | --- | --- |
| CO[C@H]1C[C@@]2(C)[C@@H](CC[C@@]2(O)/C=C\I)[C@@H]2CCc3c(ccc(O)c3F)[C@H]21 | 0.47% | 0.51% | 10.96% | 0.95% | 1.08% | 1.28% | 37.9 | 1.3% | 20.08% | 1.06% | 13.35% | 0.51% | 1.13% | 0.66% | 8.31% | 0.83% | 1.43% | 6.87% | 10.55% | 2.04% | Uterus-to-blood radioactivity ratio (dimensionless) [13]: 34.58%; uterus to nontarget tissue ratio [17]: 19.35%; ID/g [23]: 0.66%; ID/g [24]: 1.08%; ID/g [25]: 1.21%; ID/g [26]: 7.48%; ID/g [27]: 2369%; ID/g [28]: 0.56%; uterus-to-nontarget tissue uptake ratio [29]: 7.3% |
| CO[C@H]1C[C@@]2(C)[C@@H](CC[C@@]2(O)/C=C/I)[C@@H]2CCc3cc(O)c(F)cc3[C@H]21 | 0.45% | 0.32% | 3.9% | 1.22% | 1.52% | 1.04% | 13.5 | 1.6% | 12.41% | 0.81% | 8.28% | 0.51% | 1.82% | 0.87% | 1.2% | 1.48% | 3.34% | 4.41% | 9.82% | 0.83% | ID/g [30]: 0.51%; Uterus-to-blood radioactivity ratio (dimensionless) [13]: 10.45%; uterus to nontarget tissue ratio [17]: 6.75%; ID/g [23]: 0.82%; ID/g [24]: 0.96%; ID/g [25]: 3.56%; ID/g [26]: 3.23%; ID/g [27]: 412%; ID/g [28]: 0.38%; uterus-to-nontarget tissue uptake ratio [29]: 4.78% |
| C[C@]12CC[C@@H]3c4ccc(O)c(F)c4CC[C@H]3[C@@H]1CC[C@@]2(O)/C=C/I | 0.3% | 0.26% | 1.82% | 0.75% | 0.26% | 0.51% | 55.9 | 1.02% | 9.01% | 0.77% | 4.56% | 0.28% | 1.59% | 0.46% | 0.43% | 0.59% | 2.97% | 3.75% | 5.42% | 0.59% | ID/g [30]: 0.81%; Uterus-to-blood radioactivity ratio (dimensionless) [13]: 2.76%; uterus to nontarget tissue ratio [17]: 5.4%; ID/g [23]: 0.17%; ID/g [24]: 0.59%; ID/g [25]: 2.2%; ID/g [26]: 4.24%; ID/g [27]: 208%; ID/g [28]: 0.96%; uterus-to-nontarget tissue uptake ratio [29]: 6.39% |
| CO[C@H]1C[C@@]2(C)[C@@H](CC[C@@]2(O)/C=C\I)[C@@H]2CCc3cc(O)c(F)cc3[C@H]21 |  |  |  |  |  |  | 27.9 |  |  |  |  |  |  |  |  |  |  |  |  |  |  |
| CO[C@H]1C[C@@]2(C)[C@@H](CC[C@@]2(O)/C=C/I)[C@@H]2CCc3c(ccc(O)c3F)[C@H]21 |  |  |  |  |  |  | 27.7 |  |  |  |  |  |  |  |  |  |  |  |  |  |  |
| C[C@]12CC[C@@H]3c4cc(F)c(O)cc4CC[C@H]3[C@@H]1CC[C@@]2(O)/C=C/I | 0.41% | 0.29% | 0.34% | 0.93% | 0.25% | 0.56% | 6.2 | 1.09% | 1.15% | 0.52% | 1.4% | 0.54% | 3.17% | 0.73% | 0.08% | 1.58% | 3.45% | 1% | 2.21% | 0.57% | ID/g [30]: 0.49%; ID/g [23]: 0.27%; ID/g [24]: 0.47%; ID/g [26]: 0.53%; ID/g [27]: 43.46%; ID/g [28]: 0.42% |
